Screening results deposited in PubChem BioAssay by several laboratories.
Compounds with a hit are over-represented: about 3.1% of the library has one in this group of screens.
ADAM10 inh: inhibits human ADAM10 | O14672 | actives 0.62% (n = 370,000) | recombinant ADAM10, EDANS/DABCYL FRET peptide cleavage, 3 h | inhibition, % at 7 µM;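 active = inhibition above a per-campaign cutoff equal to the mean of compounds falling between control-based bounds plus 3 SD, cut at about 20% in these data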;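 note: 0% = DMSO wells while the 100% control is not disclosed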
V-ATPase pHluor: alters yeast V-ATPase proton transport; S. cerevisiae, pHLuorin cytosolic pH fluorescence; response, % at 10 µM; actives 0.37% (n = 350,000); in the data active = response mostly above about 7.3%, no sharp cut-off; inactive = mostly below about 5.4%; note: actives read high
MPTP inh: permeability transition pore inhibition. isolated mouse mitochondria, Ca2+ swelling absorbance, 30 min. inhibition, % at 10 µM. actives 1.4% (n = 360,000);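 active = inhibition of 50% or more, scaled per plate between neutral and stimulator controls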;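 note: 0% = DMSO wells given calcium and 100% = 1 mM EGTA wells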
ADAM17 inh: inhibits human ADAM17; P78536; recombinant ADAM17, EDANS/DABCYL FRET peptide cleavage; inhibition, % at 6.95 µM; actives 0.83% (n = 370,000);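 active = inhibition above the mean of compounds lying between control limits plus 3 SD, set per campaign, cut at about 8.5% in these data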;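 note: 0% = DMSO-only wells as the low control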
Target sequence (P78536 215-824 limits assumed): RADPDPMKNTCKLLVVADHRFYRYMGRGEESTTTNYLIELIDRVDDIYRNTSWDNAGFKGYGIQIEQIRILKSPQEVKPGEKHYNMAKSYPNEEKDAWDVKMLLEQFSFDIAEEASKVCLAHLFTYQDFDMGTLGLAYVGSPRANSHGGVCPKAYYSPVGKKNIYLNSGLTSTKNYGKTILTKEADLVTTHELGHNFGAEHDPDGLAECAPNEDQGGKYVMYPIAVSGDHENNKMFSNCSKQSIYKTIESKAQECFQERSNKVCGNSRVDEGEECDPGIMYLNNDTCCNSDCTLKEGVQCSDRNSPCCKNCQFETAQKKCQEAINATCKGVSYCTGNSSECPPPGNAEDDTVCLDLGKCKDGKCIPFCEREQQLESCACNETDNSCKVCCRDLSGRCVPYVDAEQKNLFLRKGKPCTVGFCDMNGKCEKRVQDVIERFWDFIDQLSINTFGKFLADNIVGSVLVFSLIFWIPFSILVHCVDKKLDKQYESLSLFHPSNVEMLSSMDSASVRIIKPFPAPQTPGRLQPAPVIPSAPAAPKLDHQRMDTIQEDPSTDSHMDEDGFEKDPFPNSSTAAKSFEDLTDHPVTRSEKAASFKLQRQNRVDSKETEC
Lipid droplet: modulators of hepatic lipid droplet formation. inhibition, % at 6.5 µM. AID 1656. AML12 mouse hepatocytes, oleate lipid droplets, BODIPY imaging. actives 0.4% (n = 240,000);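 active = lipid droplet intensity inhibited by at least 50%, with more than 500 cells counted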
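Assay system: AML12 mouse liver cells | Compound: 6.5 µM single-point dosing | Schedule: Overnight exposure | Technique: Fluorescence imaging, 20x objective, two fields per well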
aDG glyco act: alpha-DG glycosylation activation; Pro5-aDG cells, alpha-DG glycosylation AlphaScreen (IIH6); 0% Pro5, 100% B10-LARGE cell signal; actives 0.22% (n = 360,000); activation, % at 10 µM;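 active = activation of at least 8% versus controls, or a plate z-score of at least 8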;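 note: Pro5 are CHO cells carrying HIG-tagged alpha-DG that lacks glycosylation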
ADAM10 ctr: counter-screen for ADAM17 exosite inhibitors: inhibitors of human ADAM10; shares compounds with ADAM17 inh; recombinant ADAM10, EDANS/DABCYL FRET peptide cleavage, 3 h; actives 47% (n = 2,900); inhibition, % at 6.95 µM;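 active = mean inhibition over the triplicate runs exceeds the activity threshold set in the earlier primary screen, cut at about 20% in these data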;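 note: 0% = DMSO wells and 100% = marimastat wells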
ADAM17 confirm: confirmation of inhibitors of human ADAM17; shares compounds with ADAM17 inh; recombinant ADAM17, EDANS/DABCYL QFRET peptide cleavage; inhibition, % at 6.95 µM; actives 65% (n = 2,900);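 active = mean inhibition across replicates above the hit cutoff set in the primary screen, cut at about 8.5% in these data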;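 note: 0% = DMSO wells and 100% = marimastat wells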
The depositor's hits bear a star; i = inactive; nt = no result shown.

SMILES	ADAM10 inh	V-ATPase pHluor	MPTP inh	ADAM17 inh	Lipid droplet	aDG glyco act	ADAM10 ctr	ADAM17 confirm
CC(=O)N1[C@H](CO)[C@@H](c2ccccc2)[C@@H]1CN(C(=O)c1ccc(F)cc1)C(C)C	-4	nt	nt	-2	nt	nt	nt	nt
CC1Oc2ccccc2N(CC(=O)Nc2ccc3c(c2)OCCO3)C1=O (stereo unspecified)	10	-1	-2	10.0*	nt	0	-6	-1
COc1ccc(Cn2ccc3ccc(-c4ccc5ccn(C(=O)C6CCCCC6)c5c4)cc32)cc1	-38	nt	nt	-10	nt	nt	nt	nt
CC1CCC(NC(=O)c2cnccn2)CC1 (stereo unspecified)	3	0	-2	12*	1	0	3	2
Cn1c(SCC(=O)Nc2nc3ccccc3s2)nnc1-c1ccccc1	-7	-1	0	-5	-2	0	nt	nt
NS(=O)(=O)c1ccc(NCc2cc(Cl)ccc2OCc2ccc(F)cc2)cc1	16	0	13	9.3*	-11	0	20	12*
O=C(Cn1c(=O)sc2ccccc21)Nc1ccc(S(=O)(=O)N2CCCCC2)cc1	11	3	14	8.8*	0	0	30*	17*
COc1ccccc1C(=O)NC1CCCCN(Cc2ccccc2C)C1=O (stereo unspecified)	-1	nt	nt	2	nt	nt	nt	nt
O=C(CN1C(=O)NC2(CCCCCCC2)C1=O)NCc1ccc(Cl)cc1	1	2	-2	11*	nt	0	3	0
Cc1ccc(CN(C(=O)Cn2nnc3ccccc32)C(C(=O)NCc2ccco2)c2ccc(C)o2)cc1 (stereo unspecified)	-12	-1	2	-5	25	0	nt	nt
N#CCC[C@@H]1CC[C@]2(CCCN(S(=O)(=O)C3CCCCC3)C2)O1	1	nt	nt	0	nt	nt	nt	nt
COc1ccc2c(C(F)(F)F)cc(=O)oc2c1C	13	5	-3	9.8*	-4	0	17	8
COc1cccc(OCC(C)CN2CCC(C(O)(c3ccccc3)c3ccccc3)CC2)c1 (stereo unspecified)	3	nt	nt	5	nt	nt	nt	nt
COc1cccc(NC(=O)Cc2csc(NC(=O)Nc3ccccc3OC)n2)c1	3	-1	2	10*	nt	0	35*	18*
CC(C)CC(=O)NC(=S)Nc1nc(-c2cccc3ccccc23)cs1	20	1	2	14*	nt	0	17	8
CCCC(=O)C1=C(O)C(C(=O)OC)C(C)(C)CC1=Nc1ccc(N)cc1 (stereo unspecified)	3	2	3	-1	nt	0	nt	nt
Cc1c(C(=O)N(Cc2ccc(N(C)C)cc2)CC2CCCO2)oc2ccccc12 (stereo unspecified)	11	3	-1	10.0*	-24	0	-6	1
O=C(CN1C(=O)NC2(CCCCC2)C1=O)Nc1ccc2c(c1)OCCCO2	1	-4	1	11*	nt	0	4	2
Cc1ccc(OCCC(=O)OCC(=O)Nc2ccc(C)c(S(=O)(=O)N3CCOCC3)c2)cc1	0	3	0	9.1*	nt	0	10	7
COc1cccc(CN2C(=O)[C@@H]3Cc4c([nH]c5ccccc45)C(C)(C)N3C2=O)c1	15	-10	1	8.7*	nt	1	19	14*
CC(C)Nc1nc(Cl)nc(NNC(=O)C(C)Oc2ccccc2)n1 (stereo unspecified)	5	-2	0	9.0*	nt	0	-2	-2
CC(C)(C)c1ccc(OCCC(=O)OCC(=O)N2c3ccccc3NC(=O)C2(C)C)cc1	5	6	2	11*	nt	0	39*	16*
O=C(CSc1nc2ccccc2nc1N1CCCCC1)N1CCN(C(c2ccccc2)c2ccc(Cl)cc2)CC1 (stereo unspecified)	-5	nt	nt	-2	nt	nt	nt	nt
Cc1[nH]n(-c2ncc(-c3ccccc3)s2)c(=O)c1C(c1ccc(Br)cc1)C(C#N)C#N (stereo unspecified)	15	5	38	8.7*	-26	0	14	12*
O=C(Nc1ccccc1N1CCCCC1)C1CC(=O)N(c2ccccc2F)C1 (stereo unspecified)	-6	0	0	-3	nt	0	nt	nt
SMILES	ADAM10 inh	V-ATPase pHluor	MPTP inh	ADAM17 inh	Lipid droplet	aDG glyco act	ADAM10 ctr	ADAM17 confirm
COc1ccc(C2OC(CCc3ccccc3)CC3=C2C(=O)OC(C)(C)O3)cc1 (stereo unspecified)	6	nt	0	8.7*	nt	0	8	6
O=C(NC1CCCCN(Cc2cccc(Cl)c2)C1=O)C1CCCCC1 (stereo unspecified)	-3	nt	nt	-2	nt	nt	nt	nt
COC(=O)c1ccc(COc2ccccc2/C=N/NC(=O)c2cccnc2)cc1	5	0	-1	8.7*	4	1	16	7
COc1cc(C(c2c(C)[nH][nH]c2=O)c2c(C)[nH][nH]c2=O)ccc1OCc1ccc([N+](=O)[O-])cc1	16	1	-1	10*	-9	1	16	13*
O=C(c1ccc(F)cc1)n1ccc2ccc(-c3ccc4ccn(Cc5ccccc5)c4c3)cc21	-46	nt	nt	-14	nt	nt	nt	nt
S=C(Nc1ccc(Br)cc1)OC1CCC12CCC(c1ccccc1)CC2 (stereo unspecified)	5	nt	nt	3	nt	nt	nt	nt
COc1ccc(Cl)cc1NC(=O)c1nnn(CC(=O)Nc2ccc(C)c(C)c2)c1N	8	-2	3	11*	-1	0	-6	2
O=C(NCc1n[nH]c(=S)n1-c1cccc(C(F)(F)F)c1)c1ccc(S(=O)(=O)N2CCCCC2)cc1	14	0	-1	13*	-2	0	9	6
O=C(/C=C/c1ccc2c(c1)OCO2)c1ccc(O)cc1O	1	0	3	9.3*	nt	0	7	6
C/C(CC(=O)Nc1ccc(OCc2ccccc2)cc1)=N\NC(=O)C(=O)Nc1cccc(C)c1	12	-1	1	11*	10	1	1	3
N#C/C(=C(/O)CSc1nnc(Cc2cccs2)n1C1CCCCC1)c1nc2ccccc2[nH]1	-15	-2	-11	-8	nt	0	nt	nt
COc1ccc(CCN2C(=O)C3C4CC(C5C(C(=O)NN)=NOC45)C3C2=O)cc1OC (stereo unspecified)	7	-4	-3	-1	-10	3	nt	nt
Cc1cc(C)n(Cc2ccc(C(=O)NCc3ccco3)o2)n1	0	4	2	9.4*	-3	0	-8	-2
